Compound activity from PubChem BioAssay.
Compounds with a hit are over-represented: about 10% of the library has one in this group of screens.
PMI act satM6P – activators of human phosphomannose isomerase at near-saturating mannose 6-phosphate; P34949; coupled PMI enzyme assay, resazurin fluorescence, 20 min; hits give high values; 1 = untreated enzyme, 0 = substrate-free blank; activation factor at 20 µM; 190,000 tested, 0.34% active; AID 1216;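 active = activation factor of 2 or more at 20 µM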
Target sequence (P34949 whole entry, looked up): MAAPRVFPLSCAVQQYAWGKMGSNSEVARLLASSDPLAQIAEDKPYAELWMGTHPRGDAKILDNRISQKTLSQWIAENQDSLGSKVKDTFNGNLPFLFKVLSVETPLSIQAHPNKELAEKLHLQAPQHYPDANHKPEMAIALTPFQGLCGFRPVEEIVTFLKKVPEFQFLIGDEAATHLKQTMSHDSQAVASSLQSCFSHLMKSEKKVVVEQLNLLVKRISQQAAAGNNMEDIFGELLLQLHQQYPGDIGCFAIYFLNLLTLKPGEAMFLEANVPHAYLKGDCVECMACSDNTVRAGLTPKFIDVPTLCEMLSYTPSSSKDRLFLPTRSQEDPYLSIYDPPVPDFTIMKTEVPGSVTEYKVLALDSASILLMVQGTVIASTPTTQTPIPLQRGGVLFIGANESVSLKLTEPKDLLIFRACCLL
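Test system: human phosphomannose isomerase with PGI, G6PDH, diaphorase coupling enzymes; Amount: PMI at 15 ng/mL final; Reagent: Mannose-6-phosphate 1.0 mM (near-saturating) plus 0.22 mM NADP+; Timing: 20 min, room temperature; Technique: resorufin fluorescence at Ex 544/Em 590 nm; Dosing: 20 µM single dose.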
Diaph act CS – counter-screen for diaphorase-based assays: diaphorase activators and chemical reducers; Diaphorase/resazurin coupled assay, resorufin fluorescence, 16 min; hits give high values; 1 = vehicle wells, 0 = NADH-free wells; activation factor at 20 µM; 190,000 tested, 0.005% active;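 active = diaphorase activity raised at least twofold by the compound at 20 µM; inactive = activation factor below 2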
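Test system: Clostridium kluyveri diaphorase, purified enzyme; input: enzyme 0.07 U/mL final; buffer or medium: 50 mM HEPES pH 7.4 with 4.542 mM MgCl2, 0.005% Tween 20; also added: 0.114 mM NADH and 0.1 mM resazurin, final amounts; schedule: 16 min enzyme reaction, ambient temperature; technique: fluorescence of resorufin, 544 nm excitation, 590 nm emission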
WT yeast gro inh – growth inhibition of WT yeast, mitochondrial fusion screen; mitochondrial fusion phenotypic screen, WT strain; inhibition, % at 10 µM; 190,000 tested, 2.1% active; AID 1362; in the data active = inhibition above about 58%; tested in S. cerevisiae
PMI activator – activators of human phosphomannose isomerase; 190,000 tested, 0.005% active; P34949; purified human PMI, coupled resazurin fluorescence, 20 min; hits give high values; 1 = vehicle control, 0 substrate-free wells; activation factor at 20 µM;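 active = activation factor of 2 or more at 20 µM, relative to plate controls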
Lmaj promast – inhibitors of Leishmania major promastigote growth; Leishmania major promastigotes, resazurin fluorescence viability; inhibition, % at 10 µM; 200,000 tested, 9% active; AID 1063; in the data active = inhibition above about 50%;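 note: promastigotes grown with compound for 44 hours at 28 °C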
* hit, by the source's call; x = no result shown.

SMILES	PMI act satM6P	Diaph act CS	WT yeast gro inh	PMI activator	Lmaj promast
COCCCNC(=O)c1cccn2c(=O)c3cc4ccccc4cc3nc12	1.9	0.9	44	1.5	90*
C/C(CC(=O)Nc1ccc(Cl)c(Cl)c1)=N\NC(N)=S	1	1	0	1	62*
Oc1c(Cl)cc(Cl)c2cccnc12	0.6	0.6	55	0.8	96*
CCOc1ccc(C(C)=O)cc1CN1C(=O)C(=O)N(CC)C1=O	1.1	1	0	1.2	-2
CN1CCN(CC(=O)N/N=C/c2ccc(F)c(F)c2)CC1	1.1	0.9	-3	1.1	-5
CC1(C)Cc2ccccc2C(/C(=N\Nc2cccc(Cl)c2)C(N)=O)=N1	0.9	0.8	60*	0.8	98*
O=C(CN1C(=O)/C(=C/c2cccc(Br)c2)SC1=S)N1CCCC1	0.8	0.9	-6	1	27
COc1ccc(C(=O)N2CCN(c3ccccn3)CC2)cc1[N+](=O)[O-]	0.9	0.9	12	1	-4
COc1ccc(-n2c3c(c(=O)[nH]c2=O)C(NC(=O)c2ccncc2)(C(F)(F)F)C(=O)N3)cc1 (stereo not drawn)	1.2	1	3	1.2	-3
CC(C)C(c1nnnn1Cc1ccco1)N1CCN(c2cccc(Cl)c2)CC1 (stereo not drawn)	1.1	0.9	8	1	85*
COc1ccc2cc3cc(C(=O)NCc4cccs4)oc3nc2c1	0.9	0.8	1	0.8	19
Cn1c(/C=C/c2ccc([N+](=O)[O-])o2)nc2ccccc2c1=O	1	0.8	1	1	100*
Cc1ccc(C(=O)N2CCN(c3ccc(Cl)cc3)CC2)cc1	0.9	0.9	20	0.9	-4
CCCCCOc1ccc(Br)cc1CSC(=N)N	0.9	1	65*	0.9	100*
Cc1cccc(-c2cc3nc4c(c(NCc5ccco5)n3n2)CCCC4)c1	0.8	0.8	85	0.8	67*
COc1ccc(CN2CCNC(=O)C2CC(=O)NCCC2=CCCCC2)cc1OC (stereo not drawn)	0.8	1	-9	1	-5
Cc1ccccc1CC1(CO)CCCN(Cc2ccc(C#CC(C)(C)O)cc2)C1 (stereo not drawn)	1	1.1	11	1	85*
Oc1ccc(Nc2nc(NCC3CCCO3)c3ccccc3n2)cc1 (stereo not drawn)	1	1	3	1	100*
COc1ccc(-c2nnc(Nc3ccc(OC)c(C(=O)N4CCCCC4)c3)c3ccccc23)cc1	0.9	0.9	-8	0.9	53*
Cn1ccc(=S)c2ccccc21	2.2*	0.8	-2	1.6	88*
Clc1ccc(Cn2cc(Br)cn2)cc1Cl	0.9	0.8	6	0.8	-2
O=C(O)CC1S/C(=N/N=C/C2CC=CCC2)NC1=O (stereo not drawn)	1	0.8	3	0.9	-4
CCC(/C=C1\Sc2ccc(OC)cc2N1CC)=C\c1sc2ccc(OC)cc2[n+]1CCCS(=O)(=O)[O-]	0.8	0.9	75*	0.8	100*
Cc1ccc2nsnc2c1NC(=O)COc1ccccc1	1	1.1	1	1.1	-14
CCOc1ccc(C(C)(C)C)cc1S(=O)(=O)N1CC(C)OC(C)C1 (stereo not drawn)	0.9	0.8	6	0.9	64*
SMILES	PMI act satM6P	Diaph act CS	WT yeast gro inh	PMI activator	Lmaj promast
Cc1cc(C)nc(-n2nc(C)c(Sc3ccc(F)cc3)c2N)n1	1	1	78	1	97*
Cn1cc([N+](=O)[O-])c(C(=O)N/N=C/c2ccc3c(c2)OCO3)n1	1	1.1	5	1.1	10
O=C(/C=C/c1ccc(F)cc1)N1CCN(c2ccccn2)CC1	1	1	-17	0.9	-7
O=C(N/N=C/c1ccc[nH]1)c1cc(-c2ccc(Cl)cc2)nc2ccccc12	1.1	0.8	69*	1.4	90*
CCC(C)(C)NC(=O)C(c1ccccc1)N(C(=O)c1csnn1)C1CC1 (stereo not drawn)	1.1	1.1	-3	1.1	19
COc1ccc(CN2CCN(S(=O)(=O)c3ccccc3)CC2)cc1Br	0.9	0.7	24	0.8	75*
COc1cccc(-c2nnc(NC(C)=O)o2)c1	x	x	8	x	x
Cc1cc(C)n(-c2cccc(F)n2)n1	1.1	1	-7	1.1	0
Cc1cc(/C=N/Nc2nc(N3CCOCC3)nc(N3CCOCC3)n2)c(C)n1-c1ccccc1	1	1.1	5	1.1	8
N/C(=N\OC(=O)C(c1ccccc1)c1ccccc1)c1ccccn1	0.8	0.8	26	0.8	-6
Cc1ccccc1C(=O)NC(CC(C)C)C(=O)NN1C(=O)c2ccccc2C1=O (stereo not drawn)	1.1	1.1	-5	1.1	-3
Cc1ccc(OCCn2c(CCCO)nc3ccccc32)cc1	1.1	1	-25	1	54*
COc1ccc(NC(=O)Nc2nc3c(s2)CCCC3)cc1	0.9	0.8	42	0.9	54*
COc1ccc(/C=C2\SC(=O)N(CCn3cnnn3)C2=O)cc1	0.9	0.9	-7	1	7
O=C(Nc1cccc(Cl)c1)c1ccc(-n2cncn2)c([N+](=O)[O-])c1	0.9	0.9	-9	0.8	-4
O=C(O)C1Nc2c(O)cc(Cl)c([N+](=O)[O-])c2C2C=CCC12 (stereo not drawn)	2.2*	0.3	13	1.7	-10
CNc1ccc(Br)cc(C(=O)/C=C/c2cccc(Cl)c2Cl)c1=O	0.8	0.3	11	0.8	96*
CCOC(=O)c1c(NC(=O)Cn2cnc3scc(-c4ccc(C)cc4)c3c2=O)sc(C)c1C	1	0.9	-9	0.8	24
O=C(CN1CCC(NC(=O)c2ccco2)CC1)Nc1ccccc1[N+](=O)[O-]	1	1.1	-6	1	-1
O=C(O)c1cnc(-c2ccccc2)nc1Sc1ccc(Cl)cc1Cl	1	0.9	16	0.9	-8
CCOc1ccc(Cn2c(C)nc([N+](=O)[O-])c2SCC(O)CCl)cc1[N+](=O)[O-] (stereo not drawn)	1	0.9	2	1	29
c1ccc(-c2nc(N3CCCCCC3)c3ccccc3n2)nc1	1	1.2	-12	1	101*
COc1ccc(NC(=S)N2CCC(c3nc4ccc(Cl)cc4[nH]3)CC2)c(OC)c1	0.9	1	13	0.9	0
COc1cc(C(=O)NCC(c2cccnc2)N2CCN(c3ccc(F)cc3)CC2)cc(OC)c1OC (stereo not drawn)	1	1	-11	1.1	78*
Cc1ccc2nc(NC(=O)c3ccc(OCC4CCCO4)cc3)sc2c1 (stereo not drawn)	1	0.9	17	1	3
CC1CN(C(=O)C2(C)CC2(Cl)Cl)CC(C)O1 (stereo not drawn)	1.1	0.8	-8	1	-6
